# “Also recorded” adds a separate entry of the source. Structures can show the parent of a compound that is named as a salt. Where two headings read alike, the source gives them in different places.
# How the values were obtained:
# [1] = Non-enzymatic stability on storage and in solution; format: physicochemical; conditions: extended solution times (overnight), LCMS
# [2] = tested on: E. coli expressing tetracycline destructase enzymes; test: Checkerboard whole cell inhibition assay; format: cell-based; conditions: co-administered with tetracycline antibiotics
# [3] = tested on: tetracycline destructase enzymes Tet(50), Tet(X), and Tet(X)_3; format: biochemical
# Summary of the method: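 Enzymes expressed from pET28b(+) in E. coli BL21-Star (DE3) and Ni-NTA purified. Reactions in 100 mM TAPS pH 8.5 held 504 μM NADPH, 5.04 mM MgCl2, 25.3 μM tetracycline substrate, 0.4 μM enzyme and graded inhibitor, in triplicate. Absorbance at 380 or 400 nm was followed for 4 min. Initial velocities were plotted against log[inhibitor] and fitted by nonlinear regression for IC50. Controls: no-enzyme, no-inhibitor, no-substrate.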
# Tet(X) [4] = target: T1, Tet(X) (Bacteroides thetaiotaomicron, UniProt Q93L51); test: In vitro inhibition of Tet; format: biochemical
# Tet(50) [5] = target: T2, Tet(50) (Unknown prokaryotic organism, UniProt A0A059WYP6); test: Exposure of aDem to Tet; format: biochemical; conditions: Tet(50) with NADPH, no tetracycline, LCMS
# Tet(50) [6] = target: T2, Tet(50); test: In vitro inhibition of Tet; format: biochemical; conditions: degradation of tetracycline antibiotics by soil-derived Tet(50)
# Summary of the method: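 Ni-NTA-purified enzyme, dialysed into 50 mM K2HPO4 pH 8.0, 150 mM NaCl, 1 mM DTT. A380 or A400 followed continuously for 4 min. No-enzyme control was set to 1 × 10^15 inhibitor, no-inhibitor control to 1 × 10^−15. No-substrate controls were also run.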
# Tet(X) [7] = target: T1, Tet(X); test: Tet; format: biochemical; conditions: decrease in 440 nm absorption band and extracted mass (LCMS)
# [8] = tested on: E. coli expressing Tet(X); test: Whole cell resistance of E. coli expressing Tet; format: cell-based
# [9] = apparent IC50, Tet(X)-mediated degradation of tigecycline
Structure (SMILES),non-enzymatic degradation in solution [1],whole cell inhibition / rescue of tetracycline activity [2],in vitro destructase inhibitory activity [3],IC50 (Tet(X) [4]; [9]) [nM],other results
"Cc1c2c(c(O)c3c(O)ccc(I)c13)C(=O)[C@]1(O)C(=O)C(C(N)=O)=C(O)[C@@H](N(C)C)[C@@H]1C2.Cl [7-I-aTc, (4S,4aS,12aS)-4-(dimethylamino)-3,10,11,12a-tetrahydroxy-7-iodo-6-methyl-1,12-dioxo-1,4,4a,5,12,12a-hexahydrotetracene-2-carboxamide hydrochloride]",non-enzymatic degradation of 7-I-aTc in solution was observed; also recorded: some non-enzymatic degradation,limited activity; also recorded: no inhibitory activity,potent in vitro destructase inhibitory activity,–,–
"Cc1c2c(c(O)c3c(O)c(Br)ccc13)C(=O)[C@]1(O)C(=O)C(C(N)=O)=C(O)[C@@H](N(C)C)[C@@H]1C2.Cl [9-Br-aTc, (4S,4aS,12aS)-9-bromo-4-(dimethylamino)-3,10,11,12a-tetrahydroxy-6-methyl-1,12-dioxo-1,4,4a,5,12,12a-hexahydrotetracene-2-carboxamide hydrochloride]",some non-enzymatic degradation,limited activity,potent in vitro destructase inhibitory activity,–,–
"Cc1c2c(c(O)c3c(O)ccc(Cl)c13)C(=O)[C@]1(O)C(=O)C(C(N)=O)=C(O)[C@@H](N(C)C)[C@@H]1C2 [aCTc, (4S,4aS,12aS)-7-chloro-4-(dimethylamino)-3,10,11,12a-tetrahydroxy-6-methyl-1,12-dioxo-1,4,4a,5,12,12a-hexahydrotetracene-2-carboxamide hydrochloride]",–,–,–,400 to 1500,–
"CN(C)[C@@H]1C(O)=C(C(N)=O)C(=O)[C@@]2(O)C(=O)c3c(cc4c(Cl)ccc(O)c4c3O)C[C@@H]12.Cl [aDem, (4S,4aS,12aS)-7-chloro-4-(dimethylamino)-3,10,11,12a-tetrahydroxy-1,12-dioxo-1,4,4a,5,12,12a-hexahydrotetracene-2-carboxamide hydrochloride]",–,rescues tetracycline activity,–,400 to 1500,"decrease in extracted mass over time (Tet(50) [5]): no measurable decrease; in vitro inhibitory activity against enzymatic degradation by Tet(50) (Tet(50) [6]): performed poorly; in vitro inhibitory activity against enzymatic degradation by Tet(50) (Tet(50) [6]; listed as 7): poor in vitro inhibitory activity; IC50 (Tet(X) [4]; apparent IC50, Tet(X)-mediated degradation of tetracycline antibiotics (tetracycline, demeclocycline)): 1000 to 4000 nM"
"Cc1c2c(c(O)c3c(O)cccc13)C(=O)[C@]1(O)C(=O)C(C(N)=O)=C(O)[C@@H](N(C)C)[C@@H]1C2 [aTc, anhydrotetracycline, reference compound]",–,performs well,–,–,"enzymatic degradation by Tet(X) (Tet(X) [7]): substrate for Tet(X); IC50 (Tet(X) [4]): 400 to 1500 nM; inhibition model ([3]; Lineweaver-Burk plots, degradation of tetracycline): mixed competitive/non-competitive inhibition model"
CN(C)c1cc(NC(=O)CNC(C)(C)C)c(O)c2c1C[C@H]1C[C@H]3[C@H](N(C)C)C(O)=C(C(N)=O)C(=O)[C@@]3(O)C(O)=C1C2=O [tigecycline],–,–,–,–,"resistance, increase over empty vector controls [8]: 2 fold"

# — publication PMC6490184 (ACS infectious diseases, 2019)
